{"source": "ChEMBL document CHEMBL2417486", "about": "“Exploring natural product chemistry and biology with multicomponent reactions. 5. Discovery of a novel tubulin-targeting scaffold derived from the rigidin family of marine alkaloids” (J Med Chem, 2013)", "key": {"HeLa [1]": {"tested_on": "HeLa", "experiment": "Cell cycle arrest in human HeLa cells assessed as accumulation at G2/M phase at 1 uM after 32 hrs using Vybrant Orange staining by flow cytometry relative to control", "assay_type": "functional, cell-based", "method_in_brief": "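HeLa cells at 70–80% confluence were seeded at 2 × 10^5 per well in DMEM/10% FBS with penicillin G and streptomycin, left to adhere overnight, then treated at 1 µM for 32 h (0.1% DMSO control). Washed, trypsinized, stained 30 min at 37 °C with 10 µM Vybrant Orange in medium, then analysed by flow cytometry for DNA content.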"}, "[2]": {"experiment": "Growth inhibition of human doxorubicin-resistant MES-SA/Dx5 cells after 48 hrs by MTT assay", "assay_type": "functional", "settings": "MES-SA/Dx5, 48 h", "method_in_brief": "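Cells seeded at 4 × 10^3 per well, grown 24 h, then treated 48 h at 0.004–100 µM from 100 or 25 mM DMSO stocks. Controls were 0.1% DMSO and phenyl arsine oxide. MTT (5 mg/mL) added for 2 h, formazan dissolved in DMSO, A490 read.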"}, "[3]": {"experiment": "Growth inhibition of human UM-SCC-22A cells after 48 hrs by MTT assay", "assay_type": "functional"}, "UMSCC22B": {"tested_on": "UMSCC22B", "experiment": "Growth inhibition of human UM-SCC-22B cells after 48 hrs by MTT assay", "assay_type": "functional"}, "HeLa [4]": {"tested_on": "HeLa", "experiment": "Antimitotic activity in human HeLa cells assessed as effect on spindle length at 1 to 10 nM after 3 hrs by Hoechst 33342 staining based inverted microscopic analysis", "assay_type": "functional, cell-based", "method_in_brief": "(§1)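 HeLa cells grown in EMEM with 10% FBS, sodium pyruvate and sodium bicarbonate; treated 3 h with compound (DMSO stock prediluted in medium) or 0.1% DMSO carrier. Fixed in methanol at -20°C for 30 min, blocked in 3% BSA/PBS 1 h, mouse anti-tubulin plus rabbit anti-pericentrin overnight at 4 °C, Alexafluor secondaries, Hoechst 33342 for DNA; epifluorescence imaging with Apotome.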"}, "[5]": {"experiment": "Growth inhibition of human U373 cells after 48 hrs by MTT assay", "assay_type": "functional, U-373MG ATCC", "settings": "U373 MG"}, "HeLa [6]": {"tested_on": "HeLa", "experiment": "Antimitotic activity in human HeLa cells assessed as disruption of interphase microtubule organization at 10 to 100 nM after 3 hrs by Hoechst 33342 staining based inverted microscopic analysis", "assay_type": "functional, cell-based", "method_in_brief": "as §1"}, "HeLa [7]": {"tested_on": "HeLa", "experiment": "Growth inhibition of human HeLa cells after 48 hrs by MTT assay", "assay_type": "functional", "method_in_brief": "(§2)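 Cells seeded at 4 × 10^3 per well, grown 24 h, then treated 48 h at 0.004–100 µM from 100 or 25 mM DMSO stocks. Controls were 0.1% DMSO and phenyl arsine oxide. MTT (5 mg/mL) added for 2 h, formazan dissolved in DMSO, A490 read. […] HeLa/MCF-7 in DMEM, MES-SA lines in RPMI-1640, all with 10% FBS.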"}, "[8]": {"molecular_target": "Tubulin beta (Homo sapiens) (UniProt P68371+Q9H4B7+Q13509+P04350+Q3ZCM7+P07437+Q13885+Q9BVA1+Q9BUF5+A6NNZ2)", "experiment": "Inhibition of [3H] radiolabelled colchicine binding to tubulin beta (unknown origin) at 5 uM by DEAE-cellulose filter method", "assay_type": "protein assay"}, "[9]": {"experiment": "Inhibition of bovine brain tubulin polymerization preincubated for 15 mins followed by GTP addition measured after 20 mins by turbidimetric analysis", "parameters": "species or system Bos taurus", "method_in_brief": "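Bovine brain tubulin at 10 µM (1.0 mg/mL) in 0.8 M monosodium glutamate (pH 6.6 in 2 M stock) was preincubated with varying compound concentrations for 15 min at 30 °C, then cooled to 0 °C. After addition of 0.4 mM GTP, samples were warmed to 30 °C and assembly followed by turbidity at 350 nm.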"}, "MCF7": {"tested_on": "MCF7", "experiment": "Growth inhibition of human MCF7 cells after 48 hrs by MTT assay", "assay_type": "functional", "settings": "MCF7, 48 h", "method_in_brief": "as §2"}, "[10]": {"experiment": "Growth inhibition of human UM-SCC-10A cells after 48 hrs by MTT assay", "assay_type": "functional", "settings": "UMSCC-10A"}, "[11]": {"experiment": "Aqueous solubility of the compound by spectrophotometric analysis", "assay_type": "physicochemical", "method_in_brief": "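Compound dispersed in ultrapure water at >0.5 mg/mL; supernatant centrifuged repeatedly until no pellet remained, then diluted 1:2 (solution:DMSO). Concentration read from absorbance at peak 335–336 nm against a calibration line made in 1:2 water/DMSO, and corrected for the DMSO dilution.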"}, "[12]": {"experiment": "Growth inhibition of human Hs683 cells after 48 hrs by MTT assay", "assay_type": "functional", "settings": "Hs 683, 48 h"}, "A549": {"tested_on": "A549", "experiment": "Growth inhibition of human A549 cells after 48 hrs by MTT assay", "assay_type": "functional", "settings": "A549, 48 h"}, "HeLa [13]": {"tested_on": "HeLa", "experiment": "Antimitotic activity in human HeLa cells assessed as disruption of mitotic microtubule organization at 10 to 100 nM after 3 hrs by Hoechst 33342 staining based inverted microscopic analysis", "assay_type": "functional, cell-based", "method_in_brief": "as §1"}, "SK-MEL-28": {"tested_on": "SK-MEL-28", "experiment": "Growth inhibition of human SK-MEL-28 cells after 48 hrs by MTT assay", "assay_type": "functional", "settings": "SK-MEL-28, 48 h"}, "HeLa [14]": {"tested_on": "HeLa", "experiment": "Antimitotic activity in human HeLa cells assessed as interphase microtubule organization at 1 to 10 nM after 3 hrs by Hoechst 33342 staining based inverted microscopic analysis", "assay_type": "functional, cell-based", "method_in_brief": "as §1"}, "[15]": {"experiment": "Growth inhibition of human UM-SCC-10B cells after 48 hrs by MTT assay", "assay_type": "functional"}, "B16-F10": {"tested_on": "B16-F10", "experiment": "Growth inhibition of mouse B16F10 cells after 48 hrs by MTT assay", "assay_type": "functional", "settings": "B16-F10, 48 h"}, "HeLa [16]": {"tested_on": "HeLa", "experiment": "Antimitotic activity in human HeLa cells assessed as mitotic microtubule organization at 1 to 10 nM after 3 hrs by Hoechst 33342 staining based inverted microscopic analysis", "assay_type": "functional, cell-based", "method_in_brief": "as §1"}, "[17]": {"experiment": "Growth inhibition of human MES-SA cells after 48 hrs by MTT assay", "assay_type": "functional", "method_in_brief": "as §2"}}, "note": "Active and inactive are the calls of the source. The rule behind the calls is not given here.", "data": [{"smiles": "O=C(c1ccccc1)c1[nH]c2[nH]cnc(=O)c2c1-c1cc(Br)cc(Br)c1", "values": [{"measurement": "Activity", "setting": "HeLa [1]", "value": "Active"}, {"measurement": "GI50", "setting": "[2]", "value": 0.394, "unit": "µM"}, {"measurement": "GI50", "setting": "[3]", "value": 0.11, "unit": "µM"}, {"measurement": "GI50", "setting": "UMSCC22B", "value": 0.02, "unit": "µM"}, {"measurement": "Activity", "setting": "HeLa [4]", "value": "inactive"}, {"measurement": "GI50", "setting": "[5]", "value": 0.03, "unit": "µM"}, {"measurement": "Activity", "setting": "HeLa [6]", "value": "Active"}, {"measurement": "GI50", "setting": "HeLa [7]", "value": 0.095, "unit": "µM"}, {"measurement": "inhibition", "setting": "[8]", "value": 71, "unit": "%"}, {"measurement": "IC50", "setting": "[9]", "value": 1.6, "unit": "µM"}, {"measurement": "GI50", "setting": "MCF7", "value": 0.095, "unit": "µM"}, {"measurement": "GI50", "setting": "[10]", "value": 0.09, "unit": "µM"}, {"measurement": "solubility", "setting": "[11]", "value": 40, "unit": "µM"}, {"measurement": "GI50", "setting": "[12]", "value": 0.02, "unit": "µM"}, {"measurement": "GI50", "setting": "A549", "value": 0.03, "unit": "µM"}, {"measurement": "Activity", "setting": "HeLa [13]", "value": "Active"}, {"measurement": "GI50", "setting": "SK-MEL-28", "value": 0.02, "unit": "µM"}, {"measurement": "Activity", "setting": "HeLa [14]", "value": "inactive"}, {"measurement": "GI50", "setting": "[15]", "value": 0.1, "unit": "µM"}, {"measurement": "GI50", "setting": "B16-F10", "value": 0.05, "unit": "µM"}, {"measurement": "Activity", "setting": "HeLa [16]", "value": "inactive"}, {"measurement": "GI50", "setting": "[17]", "value": 0.081, "unit": "µM"}]}]}
